Experimental data taken from ChEMBL document CHEMBL3120102, “Structure-based design, synthesis and biological evaluation of novel anthra[1,2-d]imidazole-6,11-dione homologues as potential antitumor agents” (2013).

Columns and labels:
Assay type in all cases: functional
[1] = system: HL-60(TB); assay: Cytotoxicity against human HL-60(TB) cells assessed as growth inhibition after 48 hrs by SRB assay
In short: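 NCI 60-cell panel five-concentration stage (0.01, 0.1, 1, 10, 100) in HL-60(TB). Cellular protein was measured by sulforhodamine B colorimetry after 48 h of exposure. A time-zero cell control and untreated plates allowed calculation of GI50, TGI and LC50. These were read from log10 concentration dose-response curves.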

[2] = system: SK-MEL-5; assay: Cytotoxicity against human SK-MEL-5 cells assessed as growth inhibition after 48 hrs by SRB assay
In short: (§1)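 NCI 60-cell-line screen, five-dose stage: each cell line exposed for 48 h to five concentrations spanning five log steps; cellular protein measured by sulforhodamine B colorimetry. A time-zero cell control and plates without drug are used to derive GI50, TGI and LC50 from log-concentration dose-response curves.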

[3] = system: SNB-19; assay: Cytotoxicity against human SNB19 cells assessed as growth inhibition after 48 hrs by SRB assay
In short: (§2)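 NCI 60-cell-line screen, two stages. Five-dose testing at […]. Cellular protein measured by sulforhodamine B colorimetry after 48 h drug exposure. A time-zero control and drug-free plates are used to derive GI50, TGI and LC50 from dose-response curves plotted as log10 concentration per cell line.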

[4] = system: SN12C; assay: Cytotoxicity against human SN12C cells assessed as growth inhibition after 48 hrs by SRB assay; in short: as §2
[5] = system: SK-MEL-28; assay: Cytotoxicity against human SK-MEL-28 cells assessed as growth inhibition after 48 hrs by SRB assay; in short: as §1
[6] = system: MCF7; assay: Cytotoxicity against human MCF7 cells assessed as growth inhibition after 48 hrs by SRB assay; in short: as §1
[7] = system: HCT-15; assay: Cytotoxicity against human HCT15 cells assessed as growth inhibition after 48 hrs by SRB assay
In short: (§3)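 NCI 60-cell-line five-dose screen at […]. Drug exposure was 48 h, followed by sulforhodamine B protein staining. GI50, TGI and LC50 were calculated against a time-zero control and untreated plates, with dose–response curves plotted from log10 concentration.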

[8] = system: RXF 393; assay: Cytotoxicity against human RXF393 cells assessed as growth inhibition after 48 hrs by SRB assay; in short: as §1
[9] = system: PC-3; assay: Cytotoxicity against human PC3 cells assessed as growth inhibition after 48 hrs by SRB assay; in short: as §1
[10] = system: KM12; assay: Cytotoxicity against human KM12 cells assessed as growth inhibition after 48 hrs by SRB assay; in short: as §3
[11] = system: SR; assay: Cytotoxicity against human SR cells assessed as growth inhibition after 48 hrs by SRB assay; in short: as §2
[12] = system: NCI-H23; assay: Cytotoxicity against human NCI-H23 cells assessed as growth inhibition after 48 hrs by SRB assay; in short: as §1
[13] = system: MDA-MB-231; assay: Cytotoxicity against human MDA-MB-231 cells assessed as growth inhibition after 48 hrs by SRB assay; in short: as §1
[14] = system: MOLT-4; assay: Cytotoxicity against human MOLT4 cells assessed as growth inhibition after 48 hrs by SRB assay; in short: as §1
[15] = system: SF-295; assay: Cytotoxicity against human SF295 cells assessed as growth inhibition after 48 hrs by SRB assay; in short: as §1
[16] = system: T47D; assay: Cytotoxicity against human T47D cells assessed as growth inhibition after 48 hrs by SRB assay; in short: as §2
[17] = system: MDA-MB-435; assay: Cytotoxicity against human MDA-MB-435 cells assessed as growth inhibition after 48 hrs by SRB assay; in short: as §1
[18] = system: 786-0; assay: Cytotoxicity against human 786-0 cells assessed as growth inhibition after 48 hrs by SRB assay; in short: as §3
[19] = Cytotoxicity against human Hs578T cells assessed as cell growth at 10 uM after 48 hrs by SRB assay; details: Hs-578T, read-out: Activity
[20] = system: MDA-MB-468; assay: Cytotoxicity against human MDA-MB-468 cells assessed as growth inhibition after 48 hrs by SRB assay; in short: as §1
[21] = system: A498; assay: Cytotoxicity against human A498 cells assessed as growth inhibition after 48 hrs by SRB assay; in short: as §3
[22] = (§4) Cytotoxicity against human OVCAR4 cells assessed as growth inhibition after 48 hrs by SRB assay; details: OVCAR-4, 48 h; in short: as §1
[23] = system: OVCAR-4; assay: as §4; in short: as §1
[24] = system: A549; assay: Cytotoxicity against human A549 cells assessed as growth inhibition after 48 hrs by SRB assay; in short: as §3
[25] = system: K562; assay: Cytotoxicity against human K562 cells assessed as growth inhibition after 48 hrs by SRB assay; in short: as §3
[26] = system: IGROV-1; assay: Cytotoxicity against human IGROV1 cells assessed as growth inhibition after 48 hrs by SRB assay; in short: as §3

## CCCSc1nc2ccc3c(c2[nH]1)C(=O)c1ccccc1C3=O
[1]
  growth inhibition (GI): Dose-dependent effect
[1]; HL-60, 48 h
  GI50: 68.4 µM
  LC50: > 100 µM
  TGI: > 100 µM
[2]
  growth inhibition (GI): Dose-dependent effect
[2]; SK-MEL-5, 48 h
  GI50: > 100 µM
  LC50 (concentration killing 50% of cells relative to time zero): > 100 µM
  TGI: > 100 µM
[3]
  growth inhibition (GI): Dose-dependent effect
[3]; SNB-19, 48 h
  GI50: 9.35 µM
  LC50: > 100 µM
  TGI: > 100 µM
[4]
  GI50: 14 µM
  TGI: > 100 µM
  growth inhibition (GI): Dose-dependent effect
[4]; read-out: LC50 (the source's name)
  CC50: > 100 µM
[5]
  growth inhibition (GI): Dose-dependent effect
[5]; SK-MEL-28, 48 h
  GI50: > 100 µM
  LC50: > 100 µM
  TGI: > 100 µM
[6]
  growth inhibition (GI): Dose-dependent effect
[6]; MCF7, 48 h
  GI50: 57 µM
  LC50 (concentration killing 50% of cells): > 100 µM
  TGI: > 100 µM
[7]
  growth inhibition (GI): Dose-dependent effect
[7]; HCT-15, 48 h
  GI50: > 100 µM
  LC50 (concentration killing 50% of cells): > 100 µM
  TGI: > 100 µM
[8]
  growth inhibition (GI): Dose-dependent effect
[8]; RXF 393, 48 h
  GI50: 2.65 µM
  TGI: 8.1 µM
[8]; RXF 393, 48 h, read-out: LC50 (the source's name)
  CC50: > 100 µM
[9]
  growth inhibition (GI): Dose-dependent effect
[9]; PC-3, 48 h
  GI50: 11.3 µM
  LC50: > 100 µM
  TGI: > 100 µM
[10]
  growth inhibition (GI): Dose-dependent effect
[10]; KM12, 48 h
  GI50: > 100 µM
  TGI: > 100 µM
[10]; KM12, 48 h, read-out: LC50 (the source's name)
  CC50: > 100 µM
[11]
  GI50: 4.63 µM
  LC50 (50% lethal concentration): > 100 µM
  TGI: > 100 µM
  growth inhibition (GI): Dose-dependent effect
[12]
  growth inhibition (GI): Dose-dependent effect
[12]; NCI-H23, 48 h
  GI50: 48 µM
  LC50: > 100 µM
  TGI: > 100 µM
[13]
  growth inhibition (GI): Dose-dependent effect
[13]; MDA-MB-231, 48 h
  GI50: 5.14 µM
  LC50: > 100 µM
  TGI: > 100 µM
[14]
  growth inhibition (GI): Dose-dependent effect
[14]; MOLT-4, 48 h
  GI50: > 100 µM
  LC50 (50% lethal concentration): > 100 µM
  TGI: > 100 µM
[15]
  growth inhibition (GI): Dose-dependent effect
[15]; SF-295, 48 h
  GI50: 3.19 µM
  LC50: > 100 µM
  TGI: 60.2 µM
[16]
  GI50: 2.66 µM
  LC50: > 100 µM
  TGI: > 100 µM
  growth inhibition (GI): Dose-dependent effect
[17]
  growth inhibition (GI): Dose-dependent effect
[17]; MDA-MB-435, 48 h
  GI50: > 100 µM
  LC50: > 100 µM
  TGI: > 100 µM
[18]
  growth inhibition (GI): Dose-dependent effect
[18]; 786-0, 48 h
  GI50: 2.13 µM
  LC50 (concentration causing 50% net cell kill): 9.04 µM
  TGI: 4.39 µM
[19]
  growth at 10 µM: 33.3%
[20]
  growth inhibition (GI): Dose-dependent effect
[20]; MDA-MB-468, 48 h
  GI50: 6.38 µM
  LC50: > 100 µM
  TGI: > 100 µM
[21]
  growth inhibition (GI): Dose-dependent effect
[21]; A498, 48 h
  GI50: 13.9 µM
  TGI: > 100 µM
[21]; A498, 48 h, read-out: LC50 (the source's name)
  CC50: > 100 µM
[22]
  GI50: 5.05 µM
  LC50 (concentration killing 50% of cells): > 100 µM
  TGI: > 100 µM
[23]
  growth inhibition (GI): Dose-dependent effect
[24]
  growth inhibition (GI): Dose-dependent effect
[24]; A549, 48 h
  GI50: 6.37 µM
  LC50 (concentration killing 50% of cells): > 100 µM
  TGI: > 100 µM
[25]
  growth inhibition (GI): Dose-dependent effect
[25]; K562, 48 h
  GI50: 36.4 µM
  TGI: > 100 µM
[25]; K562, 48 h, read-out: LC50 (the source's name)
  CC50: > 100 µM
[26]
  growth inhibition (GI): Dose-dependent effect
[26]; IGROV-1, 48 h
  GI50: 4.03 µM
  LC50: > 100 µM
  TGI: > 100 µM
